Source: PubChem BioAssay
Rows were chosen to be rich in hits. Some 2.1% of all compounds tested hit in one or more screens of this group.
ARNT-TACC3 inh: disruptors of human ARNT/TACC3 interaction; Q9Y6A5; AlphaScreen His-ARNT PAS-B/GST-TACC3 binding, luminescence; TACC3 fragment carries E629A point mutation; inhibition, % at 9.99 µM; 390,000 tested, 0.66% active; AID 623870;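 active = mean inhibition of replicates at least 50% and at least half of replicates each reaching 50%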
Mot1-301 SUMO: blocks SUMOylation pathway, rescuing yeast Mot1-301 growth; AID 2716; S. cerevisiae Mot1-301 growth rescue, ATP luminescence, 38.5C; percent above DMSO median, 100 means doubled; 320,000 tested, 1% active; growth rescue, % at 18.8 µM;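 active = every valid replicate shows activation above 250% relative to neutral control wells; inactive = the rest, any valid replicate at or below 250%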
Cardiac RTF inh: cardiac RTF calcium desensitization | P19429+P45379 | 340,000 tested, 0.12% active | AID 493244 | inhibition, % at 7.15 µM | IANBD-labeled cardiac RTF, Ca2+ fluorescence;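 active = inhibition above the mean inhibition of all tested compounds plus 3 SD, cut at about 17% in these data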;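 also: assay run at fixed EC70 calcium of 1.6 mM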
UCH37 inh: blocks the human deubiquitinase UCH37 | Q9Y5K5 | purified proteasome/UCH37, Ub-AMC cleavage fluorescence | inhibition, % (no concentration beside the values) | 330,000 tested, 0.33% active;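 active = mean inhibition over replicate wells above about 20%, limit read from the data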
Target sequence (Q9Y5K5 whole entry, looked up): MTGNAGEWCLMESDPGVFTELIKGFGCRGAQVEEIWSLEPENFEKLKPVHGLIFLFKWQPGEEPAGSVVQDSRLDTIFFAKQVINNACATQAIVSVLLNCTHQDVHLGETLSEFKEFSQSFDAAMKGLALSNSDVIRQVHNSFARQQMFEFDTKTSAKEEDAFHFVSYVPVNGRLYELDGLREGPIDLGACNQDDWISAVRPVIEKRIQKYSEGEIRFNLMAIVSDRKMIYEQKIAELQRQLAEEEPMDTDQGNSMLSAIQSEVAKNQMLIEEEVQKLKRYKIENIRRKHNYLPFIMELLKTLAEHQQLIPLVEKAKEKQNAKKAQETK
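Material: Human UCH37 enzyme supplied as purified proteasome complex | Schedule: 30 min preincubation with enzyme, 25 min cleavage at room temperature | Detection: AMC fluorescence 355/460 nm | Measure: % inhibition of Ub-AMC cleavage fluorescence | Controls: Wells without proteasome as full block, compound-free enzyme plus substrate as uninhibited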
Efflux pump inh: inhibitors of Candida antifungal efflux pumps expressed in yeast; S. cerevisiae Candida pump triplex, Nile Red efflux; inhibition, % at 10 µM; 330,000 tested, 0.44% active; AID 485275;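 active = plate passing quality check with inhibition over a set limit, or well fluorescence over plate mean plus 4 SD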;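 also: Nile Red retained in pooled yeast measured as flow cytometry median fluorescence; higher means more Nile Red kept so more efflux inhibition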
cardiac RTF act: cardiac RTF calcium sensitization; P19429+P45379; IANBD-labeled TnC RTF fluorescence at EC20 calcium; 0% EC20 calcium, 100% full calcium; activation, % at 7.2 µM; 340,000 tested, 0.24% active; AID 493008;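 active = activation above the mean over all tested compounds plus 3 SD, cut at about 30% in these data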;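 also: rise in fluorescence read as greater calcium sensitivity of cardiac thin filaments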
Numbers stand for hits; . = inactive; / = no result shown; + = active, no number.

SMILES	ARNT-TACC3 inh	Mot1-301 SUMO	Cardiac RTF inh	UCH37 inh	Efflux pump inh	cardiac RTF act
CCOc1cccc2sc(N(CCN(CC)CC)C(=O)c3cccc(N4C(=O)CCC4=O)c3)nc12	.	290	.	.	.	.
COCCNC(=O)c1onc(CSc2cccc(OC)c2)c1C(=O)O	.	.	.	.	.	.
COc1cc2c(cc1[N+](=O)[O-])-c1ccccc1C2	.	/	.	.	/	125.5
Cc1ccc(OCCCC(=O)NC2CCCCC2)cc1	.	.	.	.	.	38.3
C=CCN1C(=O)c2cccc3c(N4CCCCC4)ccc(c23)C1=O	.	.	.	.	.	74
Cc1c(N2C(=O)/C(=C3/C(=O)N(C)c4ccccc43)SC2=S)c(=O)n(-c2ccccc2)n1C	.	.	.	.	.	.
O=C(COc1ccc(Cl)cc1Cl)NN1C(=O)C2C3C=CC([C@@H]2C1=O)C31CC1 (stereo partly drawn)	.	.	.	.	.	.
Cc1ccc(/C(O)=C2/C(=O)C(=O)N(CCN3CCOCC3)C2c2cccs2)cc1 (stereo not drawn)	.	.	.	24	.	.
C=C1CCC[C@]2(C)C[C@H]3OC(=O)C(CNCC(C)C)[C@H]3CC12 (stereo partly drawn)	.	.	.	20.5	.	.
Oc1ccc(Cc2ccccc2)c2cccnc12	/	/	/	.	/	/
CCCCCCNC1=NCCS1	.	719.7	.	.	.	.
COc1ccc(/C=N/Nc2nnc(C)n2N)cc1OC(C)=O	.	.	.	/	.	.
COc1ccc(C=NNC(=O)c2ccoc2C)cc1COc1ccc(Cl)cc1	/	/	/	.	/	/
CC(=NNC(N)=O)C1=C(O)C(C(C)C)NC1=O (stereo not drawn)	60	/	.	/	/	.
COC(=O)/C=C1/S/C(=N/N=Cc2ccco2)NC1=O	/	/	/	.	/	/
CC(C)CCOc1ccc(C=NN2C(=O)CSC2=S)cc1	/	/	/	.	/	/
CC[C@@H]1CC=C[C@H]2[C@H]1C(=O)N(Cc1ccccc1)[C@H]2c1ccoc1	.	679	.	/	/	.
Cc1ccc(S(=O)(=O)N2CCOCC2)cc1NC(=O)COC(=O)Cc1cccs1	.	.	.	.	.	.
CC(=NNS(=O)(=O)c1ccc(C)cc1)c1ccc(C)s1	/	/	/	.	/	/
O=C(NNC1CC(=O)N(c2ccc(Cl)cc2)C1=O)c1ccccn1 (stereo not drawn)	/	.	.	26	.	.
O=C1C(Nc2ccccc2)=C(N2CCCCC2)C(=O)c2ccccc21	.	.	.	.	.	.
Nc1c(C(=O)C2CC2)sc2nc(-c3cccs3)cc(C(F)(F)F)c12	.	.	.	.	.	46
Cc1cccc(/C=C(\C(=O)O)c2ccc(S(=O)(=O)N3CCCC3)s2)c1	45	.	.	.	.	.
Cc1cccc(C=NNC(=O)c2ccc(NC(=O)c3ccccc3Cl)cc2)n1	/	/	/	.	/	/
C=CCSc1nnc(-c2cc3c(-c4ccccc4)nn(C)c3s2)n1C	48	.	.	.	.	.
SMILES	ARNT-TACC3 inh	Mot1-301 SUMO	Cardiac RTF inh	UCH37 inh	Efflux pump inh	cardiac RTF act
Cc1ccc(C)c(NC(=O)c2ccccc2C(=O)c2ccccc2)c1	/	715.0	/	/	.	/
CCOc1ccc(-c2cc(C(=O)NN=C(C)c3cccnc3)c3ccccc3n2)c(OCC)c1	/	/	/	.	/	/
CCOC(=O)c1ccc(NC(=O)c2nn(CC)cc2Br)cc1	/	349	.	.	.	.
COc1ccc(CSc2cccc3cccnc23)cc1[N+](=O)[O-]	45.0	.	.	.	.	.
Cc1cccc(Nc2ncnc(N)n2)c1	.	541	.	.	.	.
Cc1nc2c(nc1C)C(=O)c1ccccc1C2=O	.	/	.	/	/	.
O=C(CN1C(=O)NC2(CCCCCCC2)C1=O)NC(=O)NCc1ccco1	.	337.2	.	.	.	.
O=C(O)CCC(=NNc1ccccc1[N+](=O)[O-])c1cccs1	/	/	/	.	/	/
COc1cc(C=NNc2ccnc(=O)[nH]2)ccc1O	/	/	/	.	/	/
CCn1nc(C)c(C=NNC(=O)c2ccc3c(c2)OCO3)c1C	/	/	/	.	/	/
Cc1ccc(C)c(NC(=O)CCc2ccc(C)o2)c1	.	.	.	.	.	.
CCc1nnc(NS(=O)(=O)c2ccc(NC(=S)NC(=O)/C=C/c3ccc(OC)cc3)cc2)s1	.	.	.	/	.	.
CNc1ccc2c3c(cccc13)C(=O)N(C)C2=O	.	.	.	/	.	+
COc1ccc(S(=O)(=O)N(C(=O)c2ccncc2)c2ccc(OC(=O)c3ccncc3)cc2)cc1	.	309.0	.	.	.	.
O=C(CC1C(=O)N(c2ccc(Cl)cc2)C(=S)N1CCc1ccncc1)Nc1ccc(F)cc1 (stereo not drawn)	.	.	.	.	.	39
O=C1N(Cc2ccccc2)CC2(Br)COCOC12O (stereo not drawn)	8.9	/	.	.	/	.
CCO[C@@H]1OC(C(=O)Nc2ccccc2)=C[C@H](c2ccccc2)[C@H]1CCCO	.	.	.	/	.	.
OCc1ccc(O)c2ncccc12	71	.	.	.	.	.
O=C1CSC(c2ccc(F)cc2)N1c1ccccc1F (stereo not drawn)	.	.	.	.	.	.
COc1ccc(C(=O)NC(=S)Nc2ccc3[nH]c(=O)[nH]c3c2)cc1	.	.	.	.	.	.
COC(=O)c1ccc(CON=Cc2cccc([N+](=O)[O-])c2)cc1	/	/	/	.	/	/
C/C(=N/NC(N)=S)c1cc2ccc(O)cc2oc1=O	39	.	.	/	.	.
CNC(=S)NN=Cc1ccccc1OCC(=O)O	/	/	/	.	/	/
CCOC(=O)Cc1cc(-c2ccc(O)cc2)nc2ccc3ccccc3c12	.	.	.	.	.	.
COCCN1C(=O)/C(=C/c2ccc(N3CCCC3)cc2)SC1=S	.	.	.	.	.	80.4
SMILES	ARNT-TACC3 inh	Mot1-301 SUMO	Cardiac RTF inh	UCH37 inh	Efflux pump inh	cardiac RTF act
COc1cc2[nH]c(=S)nc(NCCc3ccc(S(N)(=O)=O)cc3)c2cc1OC	70	.	.	.	.	.
COc1ccc(-n2c(C)n[nH]c2=O)cc1OC	.	347.3	.	.	.	.
OCCCNc1nc(-c2ccccc2)c2cc(Br)ccc2n1	.	826.5	.	.	.	.
CCOC(=O)/C(C#N)=C/c1ccc(SC)cc1	.	.	.	.	.	.
O=C(CNc1cccc2ccccc12)NN=Cc1ccc([N+](=O)[O-])o1	/	/	/	.	/	/
CC1Oc2ccccc2C=C1C=NNC(=O)c1ccncc1 (stereo not drawn)	/	/	/	.	/	/
CCOC(=O)N1CCN(C(=O)c2ccc3c(=O)n4c(nc3c2)CCCCC4)CC1	/	.	/	29	.	/
COc1ccc(OC)c(NC(=O)Cc2coc3ccc4ccccc4c23)c1	.	497.0	.	.	.	.
Cc1ccc(S(=O)(=O)N2CCCOC2CNC(=O)C(=O)NCCCn2ccnc2)cc1 (stereo not drawn)	78	.	.	.	.	.
Cc1cc(N=CN(C)C)on1	/	/	/	.	/	/
Cn1c(O)c(N=NC(=O)c2ccco2)c2ccccc21	.	.	.	.	.	.
O=C(CN(c1cccc(C(F)(F)F)c1)S(=O)(=O)c1ccccc1)N1CCOCC1	.	.	.	.	.	.
O=C(CN1C(=O)CSC1=O)N1CCc2ccccc2C1	30	/	.	.	.	.
